Results on six molecules are retold here after ChEMBL document CHEMBL1122854, “Novel bis[1,6-dihydro-6,6-dimethyl-1,3,5-triazine-2,4-diamines] as antitrypanosomal agents” (1985).

What all share (format): functional
The test system of assay [1] is Mus musculus. Put plainly: Antitrypanosomal activity was evaluated against Trypanosoma rhodesiense infections in mice, at dose 424 mg/kg, administered orally. The conditions noted are these: route oral. Put shortly: (§1)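 Oral dosing of IUR/HA Swiss mice (six weeks old, 30-32 g) infected i.p. with Wellcome CT strain T. rhodesiense, with five mice per dose level. Survival was followed for 30 days. Deaths before day 4 were counted as toxic and 30-day survivors as cured. ΔMST is the difference in mean survival time between treated and control mice.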

For assay [2], the system named is Mus musculus. Description: Antitrypanosomal activity was evaluated against Trypanosoma rhodesiense infections in mice, at dose 106 mg/kg, administered orally;Toxic. Put shortly:
as §1

The subject of assay [3] is Mus musculus. Description: Antitrypanosomal activity was evaluated against Trypanosoma rhodesiense infections in mice, at dose 106 mg/kg, administered orally. As to conditions: route oral.
The subject of assay [4] is Mus musculus. Description: Antitrypanosomal activity was evaluated against Trypanosoma rhodesiense infections in mice, at dose 26 mg/kg, administered orally. The conditions noted are these: route oral.
Assay [5] concerns Mus musculus. Description: Antitrypanosomal activity was evaluated against Trypanosoma rhodesiense infections in mice, at dose 13 mg/kg, administered subcutaneously;Cures. As to conditions: route subcutaneous. Put shortly:
(§2)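 IUR/HA Swiss mice (six weeks old, 30-32 g) infected i.p. with Wellcome CT strain T. rhodesiense. A single subcutaneous dose in peanut oil was given about 2 h after inoculation, with five mice per dose level. Positive control was stilbamidine or 2-hydroxystilbamidine isethionate at 40 mg/kg. Deaths before day 4 were scored toxic, and 30-day survivors cured.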

Assay [6] concerns Mus musculus. Put plainly: Antitrypanosomal activity was evaluated against Trypanosoma rhodesiense infections in mice, at dose 212 mg/kg, administered subcutaneously;Cures. As to conditions: route subcutaneous. Put shortly:
as §2

The test system of assay [7] is Mus musculus. Put plainly: Antitrypanosomal activity was evaluated against Trypanosoma rhodesiense infections in mice, at dose 26 mg/kg, administered subcutaneously;Cures. As to conditions: route subcutaneous. Put shortly: as §2
Assay [8] has as its system Mus musculus. Description: Antitrypanosomal activity was evaluated against Trypanosoma rhodesiense infections in mice, at dose 106 mg/kg, administered subcutaneously; Cures. The conditions noted are these: route subcutaneous. Put shortly: as §2
The test system of assay [9] is Mus musculus. Put plainly: Antitrypanosomal activity was evaluated against Trypanosoma rhodesiense infections in mice, at dose 53 mg/kg, administered subcutaneously;Cures. As to conditions: route subcutaneous. Put shortly: as §2
The test system of assay [10] is Mus musculus. Description: Antitrypanosomal activity was evaluated against Trypanosoma rhodesiense infections in mice, at dose 424 mg/kg, administered subcutaneously;Toxic. The conditions noted are these: route subcutaneous. Put shortly:
as §2

For assay [11], the system named is Mus musculus. Description: (§3) Antitrypanosomal activity was evaluated against Trypanosoma rhodesiense infections in mice, at dose 212 mg/kg, administered subcutaneously. The conditions noted are these: route subcutaneous. The method, boiled down:
(§4)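 Six-week-old IUR/HA Swiss mice (30-32 g), 5 per dose, infected ip with 0.5 mL of a 1:50 000 dilution of heparinized heart blood from donor mice infected 3 days before (Wellcome CT strain). Single sc dose in peanut oil about 2 h post-inoculation. Deaths before day 4 counted toxic. ΔMST versus untreated controls; survivors at 30 days counted cured.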

The subject of assay [12] is Trypanosoma brucei rhodesiense. Description: Anti-trypanosomal activity against Trypanosoma rhodesiense infections in mice, 26 mg/kg administered subcutaneously. The conditions noted are these: route subcutaneous. The method, boiled down:
as §4

Assay [13] deals with Trypanosoma brucei rhodesiense. Description: Antitrypanosomal activity against Trypanosoma rhodesiense infections in mice, 3.3 mg/kg administered subcutaneously. As to conditions: route subcutaneous. Put shortly: as §4
Assay [14] has as its system Trypanosoma brucei rhodesiense. Put plainly: Antitrypanosomal activity was evaluated against Trypanosoma rhodesiense infections in mice, at dose 424 mg/kg, administered subcutaneously. The conditions noted are these: route subcutaneous. Put shortly:
as §4

Assay [15] concerns Mus musculus. Description: (§5) Antitrypanosomal activity was evaluated against Trypanosoma rhodesiense infections in mice, at dose 6.6 mg/kg, administered subcutaneously. The conditions noted are these: route subcutaneous. The method, boiled down:
as §4

Assay [16] has as its system Trypanosoma brucei rhodesiense. Put plainly: (§6) Antitrypanosomal activity was evaluated against Trypanosoma rhodesiense infections in mice, at dose 53 mg/kg, administered subcutaneously. The conditions noted are these: route subcutaneous. Put shortly: as §4
Assay [17] concerns Mus musculus. Put plainly: Antitrypanosomal activity was evaluated against Trypanosoma rhodesiense infections in mice, at dose 1.6 mg/kg, administered subcutaneously; Cures. As to conditions: route subcutaneous. The method, boiled down:
as §2

Assay [18] has as its system Mus musculus. Put plainly: Antitrypanosomal activity was evaluated against Trypanosoma rhodesiense infections in mice, at dose 3.3 mg/kg, administered subcutaneously; Cures. The conditions noted are these: route subcutaneous. Put shortly:
as §2

Assay [19] relates to Mus musculus. Description: Antitrypanosomal activity was evaluated against Trypanosoma rhodesiense infections in mice, at dose 6.6 mg/kg administered subcutaneously; Cures. As to conditions: route subcutaneous. The method, boiled down:
as §2

In assay [20] the test system is Mus musculus. Described as §6. As to conditions: route subcutaneous. Put shortly: as §2
Assay [21] has as its system Trypanosoma brucei rhodesiense. Put plainly: Antitrypanosomal activity was evaluated against Trypanosoma rhodesiense infections in mice, at dose 26 mg/kg, administered subcutaneously. The conditions noted are these: route subcutaneous. Put shortly: as §2
Assay [22] concerns Trypanosoma brucei rhodesiense. Put plainly: (§7) Antitrypanosomal activity was evaluated against Trypanosoma rhodesiense infections in mice, at dose 106 mg/kg, administered subcutaneously. The conditions noted are these: route subcutaneous. Put shortly:
as §2

Assay [23] deals with Mus musculus. Put plainly: Antitrypanosomal activity was evaluated against Trypanosoma rhodesiense infections in mice, at dose 13 mg/kg, administered subcutaneously. The conditions noted are these: route subcutaneous. The method, boiled down:
as §2

The test system of assay [24] is Mus musculus. The assay is described as §3. The conditions noted are these: route subcutaneous. Put shortly: as §2
This is another data set of the same source.

Assay [25] deals with Trypanosoma brucei rhodesiense. Description: Antitrypanosomal activity was evaluated against Trypanosoma rhodesiense infections in mice, at dose 1.6 mg/kg, administered subcutaneously. The conditions noted are these: route subcutaneous. Put shortly: as §4
For assay [26], the system named is Trypanosoma brucei rhodesiense. Description: Antitrypanosomal activity against Trypanosoma rhodesiense infections in mice, 6.6 mg/kg administered subcutaneously. The conditions noted are these: route subcutaneous. Put shortly: as §4
Assay [27] deals with Mus musculus. Description: Antitrypanosomal activity was evaluated against Trypanosoma rhodesiense infections in mice, at dose 6.6 mg/kg, administered subcutaneously;Cures. The conditions noted are these: route subcutaneous. Put shortly: as §2
The subject of assay [28] is Trypanosoma brucei rhodesiense. Description: Antitrypanosomal activity against Trypanosoma rhodesiense infections in mice, 424 mg/kg administered subcutaneously. As to conditions: route subcutaneous. Put shortly: as §2
Assay [29] deals with Mus musculus. The description is as §7. The conditions noted are these: route subcutaneous. Put shortly: as §2
In assay [30] the test system is Mus musculus. Put plainly: Antitrypanosomal activity was evaluated against Trypanosoma rhodesiense infections in mice, at dose 13 mg/kg, administered subcutaneously; Cures. The conditions noted are these: route subcutaneous. Put shortly:
as §2

Assay [31] has as its system Mus musculus. Put plainly: Antitrypanosomal activity was evaluated against Trypanosoma rhodesiense infections in mice, at dose 26 mg/kg, administered subcutaneously; Cures. The conditions noted are these: route subcutaneous. The method, boiled down:
as §2

Assay [32] deals with Mus musculus. Put plainly: Antitrypanosomal activity was evaluated against Trypanosoma rhodesiense infections in mice, at dose 53 mg/kg, administered subcutaneously; Cures. As to conditions: route subcutaneous. The method, boiled down: as §2
Assay [33] concerns Mus musculus. The description is as §5. The conditions noted are these: route subcutaneous. The method, boiled down: as §2
The source holds these as a separate data set.

The subject of assay [34] is Mus musculus. Put plainly: Antitrypanosomal activity was evaluated against Trypanosoma rhodesiense infections in mice, at dose 106 mg/kg, administered subcutaneously;cures. As to conditions: route subcutaneous. The method, boiled down: as §2
For assay [35], the system named is Mus musculus. Description: Antitrypanosomal activity was evaluated against Trypanosoma rhodesiense infections in mice, at dose 26 mg/kg, administered subcutaneously;cures. The conditions noted are these: route subcutaneous. Put shortly: as §2
Assay [36] concerns Mus musculus. Description: Antitrypanosomal activity was evaluated against Trypanosoma rhodesiense infections in mice, at dose 212 mg/kg, administered subcutaneously;Toxic. As to conditions: route subcutaneous. Put shortly: as §2
Assay [37] concerns Trypanosoma brucei rhodesiense. Put plainly: Antitrypanosomal activity against Trypanosoma rhodesiense infections in mice, 106 mg/kg administered subcutaneously. As to conditions: route subcutaneous. The method, boiled down:
as §4

Assay [38] deals with Trypanosoma brucei rhodesiense. Described as §3. As to conditions: route subcutaneous. Put shortly:
as §4

Regarding `CC1(C)N=C(N)N=C(N)N1c1ccc(Oc2ccc(Oc3ccc(N4C(N)=NC(N)=NC4(C)C)cc3)cc2)cc1.Cl.Cl`, the Toxic with Mus musculus [1] is given as 5; in the assay on Mus musculus [2], 4. In addition, the “Delta MST” value in the assay with Mus musculus [3] came out at 1.9 days; in the assay on Mus musculus [4], 0.5 days.
Regarding `CC1(C)N=C(N)N=C(N)N1c1ccc(CCc2ccc(N3C(N)=NC(N)=NC3(C)C)cc2)cc1.Cl.Cl`, the Cures in the assay with Mus musculus [5] is 4; in the assay on Mus musculus [6], 3; in the assay with Mus musculus [7] it was 4; in the assay on Mus musculus [8] it was 5; in the assay with Mus musculus [9], 4. Moreover, the Toxic in the assay with Mus musculus [10] was determined as 3. In addition, the “Delta MST” value in the assay on Mus musculus [11] is 3.8 days; in assay [12], 7.7 days; in [13], 3.2 days; in [14], 0.2 days; in the assay with Mus musculus [15] it was 3.4 days; in [16], 7.8 days.
`CC1(C)N=C(N)N=C(N)N1c1ccc(-c2ccc(N3C(N)=NC(N)=NC3(C)C)cc2)cc1.Cl.Cl`: the Cures with Mus musculus [17] stood at 1; with Mus musculus [18] it was 1; with Mus musculus [19] it was 4. Moreover, the Toxic (in the assay with Mus musculus [20]; in assay [21]; in assay [22]; in the assay on Mus musculus [23]; in the assay with Mus musculus [24]) was 5 throughout. Moreover, the “Delta MST” value in [25] was found to be 3.7 days; in assay [13] it was 9.2 days; in assay [26], 7.8 days.
In the case of `CC1(C)N=C(N)N=C(N)N1c1ccc(Oc2ccc(N3C(N)=NC(N)=NC3(C)C)cc2)cc1.Cl.Cl`, the Cures with Mus musculus [5] was 2; with Mus musculus [27], 1. Moreover, the Toxic (in assay [28]; in the assay on Mus musculus [29]) was 5 throughout. The “Delta MST” value in assay [12] came to 5 days; in [13], 4.2 days; in [26], 5.3 days.
`CC1(C)N=C(N)N=C(N)N1c1ccc(OCOc2ccc(N3C(N)=NC(N)=NC3(C)C)cc2)cc1.Cl.Cl`: the Cures in the assay on Mus musculus [30] was determined as 3; with Mus musculus [31], 3; with Mus musculus [32], 1; in the assay on Mus musculus [33] it was 1. The results for the Toxic (in assay [28]; in the assay with Mus musculus [20]; in assay [22]) were 5, 2 and 5, respectively. Also, the “Delta MST” value was 1 days in [25]; 1.8 days in assay [12]; 1.2 days in assay [13]; 2.3 days in assay [26]; 9 days in assay [16].
Regarding `Cl.Cl.N=C(N)NC(=N)Nc1ccc(CCc2ccc(NC(=N)N=C(N)N)cc2)cc1`, the Cures stood at 2 in the assay on Mus musculus [6], 3 in the assay on Mus musculus [34] and 1 in the assay with Mus musculus [35]. Also, the Toxic in assay [28] is 5; in the assay with Mus musculus [36], 2. Further, the “Delta MST” value in [37] worked out at 8 days; in [38], 12 days; in assay [12], 3 days; in assay [16] it was 1.4 days.
